ChEMBL document CHEMBL4513216, “Probing the Open Global Health Chemical Diversity Library for Multistage-Active Starting Points for Next-Generation Antimalarials” (ACS Infect Dis, 2020)

Assay: Toxicity liver stage against HepG2, at 10uM
Assay type: cell-based
Parameters: test concentration 10 uM, cell line HepG2-A16-CD81EGFP
Details: human, HepG2-A16-CD81EGFP cells; read-out: INHIBITION
Outline: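 Uninfected HepG2-A16-CD81EGFP cells, 3 × 10^3 per well, 1536-well, plated on prespotted compound at 10 μM final, parasite-free screening media added to match infected plates; puromycin 10 μM positive, DMSO 0.5% negative; run in parallel with 48 h PbLuc assay at 37 °C, 5% CO2; viability by CellTiter-Glo luminescence, normalized to controls.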

CC1(C)Oc2ccc(S(=O)(=O)NCCCn3ccnc3)cc2NC1=O
cytotoxicity at 10 µM: 14.5%

O=C(NC[C@H]1OC[C@@H](NCc2ccccc2)[C@@H]1O)Nc1ccc(F)cc1
cytotoxicity at 10 µM: -10.8%

CN1CCC(N[C@@H]2CO[C@H](CNC(=O)c3cccs3)[C@H]2O)CC1
cytotoxicity at 10 µM: -0.376%

CCN(CC)CC[C@H]1CN(C(=O)C2CCC2)CC[C@H]1CC(=O)O
cytotoxicity at 10 µM: 1.35%

CCN1Cc2cc(OC)ccc2N(CC(C)(C)O)CCC1=O
cytotoxicity at 10 µM: -12.2%

CC(C)NC(=O)Cc1cnc(-n2cccc2)s1
cytotoxicity at 10 µM: -4.6%

CCc1c(C)sc2nc3n(CCN4CCOCC4)nc(SC)n3c(=O)c12
cytotoxicity at 10 µM: 1.09%

NC(=O)CSc1nnc2[nH]c(=O)c3c(n12)CCCC3
cytotoxicity at 10 µM: -4.44%

COc1ccc(CN2Cc3[nH]nc(C(=O)N(C)C)c3C2)cc1
cytotoxicity at 10 µM: -2.48%

c1cnc(NC[C@H]2OC[C@@H]3CCN(Cc4ccncc4)C[C@@H]32)nc1
cytotoxicity at 10 µM: -4.61%

O=C(C1CCOC1)N1CCN(Cc2ccncc2)c2ncccc2C1 (configuration not stated)
cytotoxicity at 10 µM: 0.617%

CC(C)CNC(=O)c1cc2c(s1)CCN2S(C)(=O)=O
cytotoxicity at 10 µM: -0.522%

O=c1c2cn[nH]c2nc(SCCN2CCCC2)n1-c1ccccc1
cytotoxicity at 10 µM: -2.03%

O=C(COc1coc(CN2CCCC2)cc1=O)NCc1ccccc1Cl
cytotoxicity at 10 µM: -0.317%

O=S(=O)(Nc1cnn(C2CCOCC2)c1)c1c(F)cccc1F
cytotoxicity at 10 µM: 13.9%

O=C(CSC1CCc2ccccc2NC1=O)NCCO (configuration not stated)
cytotoxicity at 10 µM: 5.52%

CC(C)CN1C[C@@H]2CN(C(=O)[C@H]3CCCO3)C[C@@H]2C1=O
cytotoxicity at 10 µM: 6.03%

CC[C@H]1NCCC[C@]12CCC(=O)N2Cc1ccncc1
cytotoxicity at 10 µM: 6.29%

O=C(NCc1cnc2n1CCN(CC1CC1)CC2)C1CCC1
cytotoxicity at 10 µM: -12.9%

COCCN1CCC2(CCN(Cc3nccs3)CC2)C1=O
cytotoxicity at 10 µM: -4.36%

Cc1ccc(C)c(NCc2nc3n(n2)CCCCC3)c1
cytotoxicity at 10 µM: 6.39%

CNc1[nH]nc(N)c1NC(=O)c1ccccc1
cytotoxicity at 10 µM: 9.96%

Cc1nn(C)c2cnn(Cc3ccc(C(=O)NCC4CCCO4)o3)c12 (configuration not stated)
cytotoxicity at 10 µM: 9.37%

CCn1nc(C)c2nc(C(C)C)nc(NCCOC)c21
cytotoxicity at 10 µM: 6.3%

COCCC(=O)N1CCOCC(Cc2ccc3c(ccn3C)c2)C1 (configuration not stated)
cytotoxicity at 10 µM: 6.66%

CN(C)c1cncc(C2CCCN(c3cnccn3)C2)n1 (configuration not stated)
cytotoxicity at 10 µM: 2.45%

CC(C(N)=O)n1nc(-c2cccs2)cc(N)c1=O (configuration not stated)
cytotoxicity at 10 µM: 6.44%

O=C(NCC1CCOCC1)c1cc(-c2ccncc2)c2cnccc2n1
cytotoxicity at 10 µM: -0.762%

Cn1ccc(NC(=O)CN2CCC(Oc3cnccn3)CC2)n1
cytotoxicity at 10 µM: 4.3%

CN1CCC(c2[nH]ncc2S(C)(=O)=O)CC1
cytotoxicity at 10 µM: -7.06%

CCCC(=O)N1CCC(c2cc[nH]n2)C1 (configuration not stated)
cytotoxicity at 10 µM: 1.2%

CC(=O)N1CCCC1c1cccc(Oc2ccccc2F)n1 (configuration not stated)
cytotoxicity at 10 µM: -2.53%

O=C1CC2(CCN(C(=O)c3ccccn3)C2)Nc2ccccc2N1 (configuration not stated)
cytotoxicity at 10 µM: 10.9%

CCn1cnc2c(c(Br)nn2C)c1=O
cytotoxicity at 10 µM: 4.37%

CCN(CC(C)C#N)C(=O)CNc1cc(Cl)ccc1C(N)=O (configuration not stated)
cytotoxicity at 10 µM: 17.6%

Cc1oc(C(=O)Nc2ccccc2F)cc1S(N)(=O)=O
cytotoxicity at 10 µM: -1.07%

Cc1noc(C)c1C(=O)N(C)C(C)c1ccncc1 (configuration not stated)
cytotoxicity at 10 µM: 0.66%

COc1c(F)cc(NC(=O)N2CCC(CSC)C2)cc1F (configuration not stated)
cytotoxicity at 10 µM: 10.2%

O=C(Cc1csc(Cc2ccccn2)n1)NCCCN1CCCC1=O
cytotoxicity at 10 µM: -6.29%

COc1ccc(CNC(=O)N2CCOCC2C2CC2)c(C)c1 (configuration not stated)
cytotoxicity at 10 µM: 4.54%

COCc1cccc(C(=O)N2CCN(C3=NCC(C)(C)S3)CC2)c1
cytotoxicity at 10 µM: 4.65%

Cc1ccc(C(=O)Nc2ccc(N3CCC(O)CC3)c(C#N)c2)s1
cytotoxicity at 10 µM: -5.71%

CC(=O)NCCc1ccc(S(=O)(=O)N(C)C(C)C(C)(C)C)s1 (configuration not stated)
cytotoxicity at 10 µM: -3.58%

c1csc(-c2nc(CN3CCCC3Cn3cccn3)co2)c1 (configuration not stated)
cytotoxicity at 10 µM: 11.1%

CC(C)C(=O)NC1CCN(CCO)CC1
cytotoxicity at 10 µM: -8.84%

Cc1ccc(CC(=O)NCC(Cc2ccc(F)cc2)C(N)=O)cn1 (configuration not stated)
cytotoxicity at 10 µM: 12%

O=S(=O)(NCCCN1CC=CC1)c1cncc(Cl)c1
cytotoxicity at 10 µM: -6.38%

COCCOCC(=O)NC(C#N)c1ccccc1C (configuration not stated)
cytotoxicity at 10 µM: -1.65%

COc1ccc(OCC(=O)NS(=O)(=O)c2ccc(Cl)s2)cc1
cytotoxicity at 10 µM: 14.1%

CN(C)C(CNCc1nc(-c2ccsc2)no1)c1ccsc1 (configuration not stated)
cytotoxicity at 10 µM: -1.63%

Cc1nc2ccccc2n1CCNCc1cccc(C#N)c1
cytotoxicity at 10 µM: -0.591%

N#Cc1c(F)cccc1N1CCC(C(=O)Nc2nccs2)CC1
cytotoxicity at 10 µM: 0.329%

Cc1ccc2cccc(S(=O)(=O)N(C)CC3CCN(C)CC3)c2n1
cytotoxicity at 10 µM: -1.6%

COc1ccc(Br)cc1CN(C)c1nc2c(cnn2C)c(=O)[nH]1
cytotoxicity at 10 µM: 48.1%

O=C(C1CCCc2[nH]ncc21)N1CCCC1 (configuration not stated)
cytotoxicity at 10 µM: 8.53%

CCc1nc(CN(C)CC2CCN(CCO)CC2)no1
cytotoxicity at 10 µM: -9.68%

Cc1noc(C(C)N2CCN(CCC(=O)N3CCCCC3)CC2)n1 (configuration not stated)
cytotoxicity at 10 µM: -9.24%

CNC(=O)N1C[C@H]2N(c3ncccn3)CCC[C@@]2(C(=O)NCC2CC2)C1
cytotoxicity at 10 µM: -101%

CC[C@@H](C)[C@@H](N)C(=O)Nc1cccc(-c2cnc(N)nc2)c1
cytotoxicity at 10 µM: 0.942%

COCC(=O)N1CCC2(CCCN(Cc3ccc(Cl)cc3)CC2)CC1
cytotoxicity at 10 µM: -0.153%

CN(C)CCn1ccnc1C1CCCN(c2ncc(Cl)cc2F)C1 (configuration not stated)
cytotoxicity at 10 µM: -1.75%

CC(C)CCn1cc(C(C(=O)O)N2CCSCC2)cn1 (configuration not stated)
cytotoxicity at 10 µM: -1.17%

COc1cccc(Cn2c(C)c(C)oc2=O)c1OC
cytotoxicity at 10 µM: -2.34%

CN(C)CCCn1ccnc1C1CCCN(c2ncc(Cl)cc2F)C1 (configuration not stated)
cytotoxicity at 10 µM: -7.43%

Cc1nc(Cn2c(=O)cnc3ccccc32)n(C)n1
cytotoxicity at 10 µM: -0.825%

COc1cccc2c(=O)n(Cc3ccnc(C)c3)cnc12
cytotoxicity at 10 µM: -0.0198%

Cc1ccccc1C(=O)NC[C@@H]1CCN(C(=O)c2cccn2C)C[C@H]1O
cytotoxicity at 10 µM: -45.3%

CCNC(=O)[C@@H]1C[C@H](N)CN1C(=O)c1cccc(CCC(C)(C)O)c1
cytotoxicity at 10 µM: 4.61%

CC(CN(C)Cc1cccc(-n2cccn2)c1)C(F)(F)F (configuration not stated)
cytotoxicity at 10 µM: 1.55%

CCC[C@@H]1CN(Cc2ccccc2C#N)C[C@H]1NC(C)=O
cytotoxicity at 10 µM: -3.92%

CC(C(=O)O)N1CC2(CCC1=O)CCN(CCc1ccccc1)CC2 (configuration not stated)
cytotoxicity at 10 µM: -0.503%

Cc1[nH]c2c(F)cccc2c1CC(=O)NC1CCCCNC1=O (configuration not stated)
cytotoxicity at 10 µM: 19.1%

Cc1ccccc1CC(=O)N1CCc2c(ncnc2N2CCOCC2)C1
cytotoxicity at 10 µM: -3.39%

COCCN(C)C[C@@H]1CN(Cc2ccnc3ccccc23)C[C@@H]1CO
cytotoxicity at 10 µM: -6.33%

CNC(=O)c1nc(CN2CCOC(CCCC(C)C)C2)no1 (configuration not stated)
cytotoxicity at 10 µM: -2.25%

Cc1nn(C)cc1-c1cc(C(F)(F)F)n(CCCN)n1
cytotoxicity at 10 µM: -6.25%

Cc1cn[nH]c1C1CCCCN1C(=O)CCN1CCCCCC1 (configuration not stated)
cytotoxicity at 10 µM: 5.7%

CC(C)(C)c1nc(CN2CCCN(Cc3cccs3)CC2)no1
cytotoxicity at 10 µM: 6%

Cc1nc(C2CCCN2C(=O)c2cc3c(s2)CCC3)no1 (configuration not stated)
cytotoxicity at 10 µM: -6.82%

CC(NC(=O)N1CCC(n2cncn2)CC1)c1ccc(F)cc1 (configuration not stated)
cytotoxicity at 10 µM: -3.66%

c1ncn(CC2CN(Cc3ccc4c(c3)OCCO4)CCO2)n1 (configuration not stated)
cytotoxicity at 10 µM: -0.282%

CS(=O)(=O)c1ccc(CNC(=O)N2CCC(CO)CC2)cc1
cytotoxicity at 10 µM: -11.6%

Cc1cnn(CC2CCCN2Cc2noc(CC(C)C)n2)c1 (configuration not stated)
cytotoxicity at 10 µM: -5.04%

Cc1ccccc1CC(C)NC(=O)Nc1cnn(CC(N)=O)c1 (configuration not stated)
cytotoxicity at 10 µM: -11.5%

Cc1nn(C)c(N(C)C)c1CNCc1ccnc(N2CCOCC2)c1
cytotoxicity at 10 µM: -13%

O=C(c1cc(Cl)ccc1F)N1CCCC1Cn1cccn1 (configuration not stated)
cytotoxicity at 10 µM: 8.36%

COc1cccc(OCC(=O)NS(=O)(=O)c2ccc(Br)s2)c1
cytotoxicity at 10 µM: -16.1%

Cc1cnn(CCNCC(=O)NCC2(c3ccccc3)CC2)c1
cytotoxicity at 10 µM: 5.58%

CN(C)c1cc(C(=O)N2CCCCC2Cn2cccn2)ccn1 (configuration not stated)
cytotoxicity at 10 µM: -23%

COc1ccc(OC)c(C(=O)N(C)Cc2ncc(C)c(OC)c2C)c1
cytotoxicity at 10 µM: -4.3%

Cc1nc2ccccc2nc1CN1CCCC1Cn1cccn1 (configuration not stated)
cytotoxicity at 10 µM: -31.4%

CS(=O)(=O)c1ccc(CNC(=O)NCC2CCOC2)cc1 (configuration not stated)
cytotoxicity at 10 µM: -9.22%

Cc1nc(-c2ccccc2)sc1C(=O)NCCNc1ncccn1
cytotoxicity at 10 µM: 0.273%

COCCCNC(=O)CN(C)C(=O)c1cc(C)sc1C
cytotoxicity at 10 µM: -2.58%

NC(=O)c1csc(C(=O)N2CCCCC2Cn2cccn2)c1 (configuration not stated)
cytotoxicity at 10 µM: -3.56%

O=C(C1CCCCN1Cc1nc(-c2ccco2)no1)N1CCCC1 (configuration not stated)
cytotoxicity at 10 µM: -4.64%

O=C(NCCn1ccnc1)N1CCCC1c1ccsc1 (configuration not stated)
cytotoxicity at 10 µM: -6.05%

CCC1CN(c2nnc(C)c(C)c2C#N)CCO1 (configuration not stated)
cytotoxicity at 10 µM: -0.678%

Cc1nnc(N2CCOC(Cn3cccn3)C2)c(C#N)c1C (configuration not stated)
cytotoxicity at 10 µM: -8.47%

C=C(Cl)CN1CCC(C(=O)c2cc(F)ccc2F)CC1
cytotoxicity at 10 µM: -7.26%

COc1ccc(COCC(O)CNC(=O)c2cc(C)cc(C)c2)cc1 (configuration not stated)
cytotoxicity at 10 µM: 0.385%

CCCc1nc(CN2CCN(Cc3noc(CCC)n3)CC2)no1
cytotoxicity at 10 µM: -0.914%

CCc1n[nH]c(C2CN(C(=O)c3nc(C)n4ccccc34)CCO2)n1 (configuration not stated)
cytotoxicity at 10 µM: -11.2%

COc1ccc(C)cc1CSCCn1nc2ccccn2c1=O
cytotoxicity at 10 µM: 1.03%

CC(C)N(C)Cc1cnc2n1CCN(Cc1ccc(F)cc1)C2
cytotoxicity at 10 µM: 1.44%

O=C(CN1CC(c2nc(-c3ccco3)no2)C1)NCC1CCCO1 (configuration not stated)
cytotoxicity at 10 µM: 2.21%

CCN1CC[C@@]2(C(=O)N3CCOCC3)CCN(S(=O)(=O)CC)CC[C@@H]12
cytotoxicity at 10 µM: 8.92%

Cc1nn(C)c(C)c1S(=O)(=O)N1CC[C@H]2O[C@@H](C)C[C@H]2C1
cytotoxicity at 10 µM: 2.79%

CN(C)C(=O)CN1CCC2(CC1)COc1ccccc1S(=O)(=O)N(C)C2
cytotoxicity at 10 µM: -0.259%

O=C(NCCc1cccs1)[C@H]1CO[C@H]2CCN(CC3CC3)C[C@H]2C1
cytotoxicity at 10 µM: -103%

CN(C)C(=O)CN1C(=O)CCC12CCN(Cc1ccc(F)cc1)CC2
cytotoxicity at 10 µM: 7.8%

CCN1C[C@@H]2[C@@H](OC)CCN(S(=O)(=O)c3ccccc3)[C@@H]2C1
cytotoxicity at 10 µM: -2.7%
